CHRM5 agonist: agonists of human muscarinic M5 receptor (CHRM5) | 360,000 compounds, 0.19% hits | activation, % at 3 µM | P08912 | CHO-K1 hM5 cells, Fluo-8 calcium fluorescence; 0% DMSO wells, 100% maximal acetylcholine response | AID 624037;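 active means activation above the run's mean over test compounds plus 3 SD, cut at about 23% in these data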;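 further: signal is peak over basal fluorescence ratio across the kinetic read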
Target sequence (P08912 whole entry, looked up): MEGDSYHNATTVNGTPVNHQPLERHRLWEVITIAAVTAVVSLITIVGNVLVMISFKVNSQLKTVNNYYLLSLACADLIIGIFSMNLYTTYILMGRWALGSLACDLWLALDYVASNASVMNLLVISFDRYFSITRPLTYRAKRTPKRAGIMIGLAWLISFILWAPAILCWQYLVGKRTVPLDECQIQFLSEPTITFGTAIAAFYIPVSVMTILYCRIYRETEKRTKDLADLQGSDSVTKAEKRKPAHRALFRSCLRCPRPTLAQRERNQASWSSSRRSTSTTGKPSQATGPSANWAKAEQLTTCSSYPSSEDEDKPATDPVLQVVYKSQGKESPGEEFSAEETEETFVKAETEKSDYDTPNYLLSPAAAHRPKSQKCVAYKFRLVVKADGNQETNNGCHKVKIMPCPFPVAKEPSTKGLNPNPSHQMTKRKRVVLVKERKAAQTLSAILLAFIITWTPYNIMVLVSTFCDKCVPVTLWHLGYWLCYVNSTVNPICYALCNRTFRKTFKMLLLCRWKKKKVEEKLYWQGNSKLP
M5 antag: antagonists of human muscarinic M5 receptor (CHRM5); inhibition, % at 3 µM; 360,000 compounds, 0.59% hits; P08912; CHO-hM5 cells, Fluo-8 calcium fluorescence, ACh EC80;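 active means inhibition above a per-plate cutoff, the mean of that plate's test compounds plus 3 SD, cut at about 27% in these data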;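 further: 0% = acetylcholine EC80 with DMSO and 100% = DMSO without agonist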
M1 ag parental: nonselective activator or artifact in parental CHO-K1 cells; Fluo-8 calcium fluorescence; scaled to maximal ATP response, vehicle zero; AID 602248; 360,000 compounds, 0.48% hits; activation, % at 3 µM; in the data active means activation above about 15%;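 further: untransfected CHO-K1 host cells lacking M1 receptor as counterscreen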
CHRM5 PAM: positive allosteric modulators of human muscarinic M5 receptor | P08912 | CHO-K1 hM5, Fluo-8 calcium, ACh EC20 PAM; 0% = ACh EC20, 100% = ACh EC100 | activation, % at 3 µM | 360,000 compounds, 0.3% hits | AID 624038;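 active means activation above the run cutoff, the mean activation of all test compounds plus 3 SD, cut at about 18% in these data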
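System – CHO-K1 hM5 cells · Compound – 3 µM, single dose · Incubation – compound preincubation 140 s before EC20 acetylcholine addition · Technique – Fluo-8 calcium fluorescence · Measure – Max/basal fluorescence ratio as % of EC20–EC100 ACh window · Benchmarks – low control EC20 acetylcholine (0%), high control EC100 acetylcholine (100%) · Replication – singlicate, one well per test compound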
M1 PAM parental: nonselective activator or artifact in parental CHO-K1 calcium assay. ATP EC20, Fluo-8 calcium fluorescence; 0% at ATP EC20, 100% at ATP max. activation, % at 3 µM. 360,000 compounds, 0.02% hits;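 active means activation above the run cutoff, the mean activation of all test compounds plus 3 SD, cut at about 40% in these data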;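 further: peak over basal fluorescence ratio in a 140 s read after ATP addition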
CHO-K1 Ca antag: counter-screen for M1 antagonists: effect in parental CHO-K1 cells; ATP-induced calcium, Fluo-8 fluorescence; inhibition, % at 3 µM; 360,000 compounds, 0.6% hits; AID 602250;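 active means inhibition above a per-plate cutoff, the plate's mean sample inhibition plus 3 SD, cut at about 24% in these data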;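 further: 0% = DMSO plus EC80 ATP and 100% = DMSO alone without ATP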
Starred values were filed as active, the others as inactive; . = not tested or not shown. Hits are enriched below; roughly 1.7% of the tested compounds scored in any of these assays.

SMILES | CHRM5 agonist | M5 antag | M1 ag parental | CHRM5 PAM | M1 PAM parental | CHO-K1 Ca antag
O=C(O)C(=O)/C(=C\c1cccc(Cl)c1)c1ccc2ccccc2n1 | -8 | 3 | 1 | 2 | 6 | -17
Cc1ccc2oc(=O)c3cc(C(=O)NCCCN4CCN(C)CC4)sc3c2c1 | -4 | 7 | 1 | 0 | 10 | 54*
CN(c1ccccc1)S(=O)(=O)c1nnc(NC(=O)COc2ccccc2F)s1 | 1 | -8 | 1 | 8 | -4 | -9
CNc1cnc(-c2ccc(C(=O)N3CCOCC3)cc2)cn1 | -1 | -4 | 1 | 0 | 20 | -16
Cc1nn(CC(=O)NCc2cccc(F)c2)c(=O)c2cccn12 | -5 | 29* | 1 | -5 | 3 | 2
C/C(=N\N1CCN(Cc2ccc(Cl)cc2)CC1)c1ccc([N+](=O)[O-])cc1 | 0 | -7 | 1 | 6 | 13 | -7
COC(=O)C1=C(N)Oc2cc(C)[nH]c(=O)c2C1c1ccncc1 (stereo unspecified) | 0 | -17 | 0 | 20* | 14 | -4
Cc1cc(C(=O)NCc2cc(F)cc3c2OCOC3)nn1C | -2 | 16 | 1 | -6 | 2 | -5
CCN1C(=C(C#N)C#N)C=Cc2cc(C)ccc21 | -6 | -1 | 1 | 1 | 9 | -2
COC(=O)C1(C(=O)OC)C[C@H](/C=C/c2ccccc2)N(Cc2ccccc2OC)[C@@H]1c1cccc(Br)c1 | 0 | 10 | . | -4 | . | .
CN(C)CCCN1c2ccc(O)cc2Sc2ccc(Cl)cc21 | -1 | 56* | 4 | -20 | 1 | -2
Cc1ccc(S(=O)(=O)Nc2ccc(C(=O)N3CCCC3)cc2)cc1 | 0 | 2 | 2 | -4 | 13 | -7
CC(C)C(O)(C#CCN1CCCCC1)C(C)C | -8 | 31* | 1 | -19 | 12 | -10
CCN(CC)c1nc(C=Cc2ccc(N(C)C)cc2)c2nccnc2n1 | 31* | 50* | 45* | -13 | -3 | 44*
COc1ccc(-c2noc(COc3ccccc3OC)n2)cc1OC | 1 | -3 | 1 | -3 | 8 | 10
O=C(NCc1cccnc1)NC1(C(F)(F)F)Oc2ccccc2O1 | -7 | -15 | 0 | 40* | 10 | -3
CCOc1cc(C2NC(=O)NC(C)=C2C(=O)OCC2CCCCC2)ccc1O (stereo unspecified) | -5 | 29* | 0 | -14 | -12 | 5
COc1ccc2c(c1)C(=O)c1ccccc1CO2 | -5 | 0 | 0 | 7 | 20 | -9
COC(=O)/C(=C\C=C\c1ccccc1)NC(=O)c1ccccc1 | 3 | -2 | 3 | 3 | -9 | 29*
CCOC(=O)C1CCN(S(=O)(=O)c2ccc(OC)c(OC)c2)CC1 | 3 | 2 | 1 | -4 | 2 | -2
Cc1ccc(-c2onc3ccc(C(=O)O)cc23)cc1 | 2 | 9 | 19* | -3 | 7 | 3
N#CCCN1CCN(C(=S)c2ccc(-c3ccc(Cl)cc3)o2)CC1 | -4 | 0 | -1 | -4 | -6 | 27*
O=C(CCC(=O)Nc1ccc(Br)cc1)N/N=C/c1cc([N+](=O)[O-])ccc1O | 0 | -7 | 0 | -4 | -6 | -8
COc1cccc(C(=O)C2CCCN(Cc3cn(CC(N)=O)c4ccccc34)C2)c1 (stereo unspecified) | -8 | 0 | 0 | 0 | -11 | 32*
CCOc1ccc(Nc2nc(-c3cccnc3)cs2)cc1 | -10 | 15 | 0 | 3 | 1 | -5
CC(C)Cn1c(-c2ccccc2F)n[nH]c1=S | -4 | 46* | 0 | 2 | -5 | -13
CCn1cc(CNC(=O)C2CCC(=O)N(C3CCCCCC3)C2)cn1 (stereo unspecified) | -5 | 8 | 0 | -3 | 16 | -8
COc1ccc(/C=C2\SC(=O)N(CC(=O)NCCC(C)C)C2=O)cc1OC | 7 | -10 | 0 | 19* | -14 | -9
CCCC(=O)OCCNc1cc(Sc2nc3ccccc3[nH]2)c2nonc2c1[N+](=O)[O-] | -4 | 34* | 1 | -2 | -8 | 19
O=C(NC1CC1)C1CC(=O)N(c2ccccc2)C1 (stereo unspecified) | -4 | 30* | 0 | -9 | 6 | -8

Screens as filed in PubChem BioAssay.
